Assay results pooled from the literature.
Lines come from different studies, so protocols differ.
Target: Phosphatidylinositol 4-phosphate 5-kinase type-1 gamma (PIP5K1C, Homo sapiens, UniProt O60331)

CNC(=O)[C@@H]1CC[C@@H](n2c(-c3ccc4cnccc4c3)nc3ccc(C(=O)NCc4cccc(C(N)=O)c4)cc32)C1
remaining binding (binding; competition with immobilised ligand; 1 µM): 80%

C[C@H]1CCN(c2nccc(-c3cnn4ncccc34)n2)C1
remaining binding (binding; 1 µM): 95%

O=C(Nc1c[nH]nc1C(=O)NC1CCNCC1)c1cc(F)cc(F)c1
remaining binding (binding; competition with immobilised ligand; 1 µM): 87%

Cc1nc(C2CCN(C(=O)c3ccc(OC(F)(F)F)cc3N)CC2)c2ncc(N3CCN(C)CC3)cc2n1
remaining binding (cell-free assay; competition with immobilised ligand; 1 µM): 94%

COc1ncc2cc3ccccc3nc2c1C#N
remaining binding (cell-free assay; competition with immobilised ligand; 5 µM): 89%

c1cncc(-c2cccc(Nc3nccc(NC4CCCCC4)n3)c2)c1
remaining binding (binding; competition with immobilised ligand; 10 µM): 0%

N#CC1(c2ccccn2)CCN(Cc2cc(C(=O)N3CCCC3)c(=O)n3ccccc23)CC1
remaining binding (cell-free assay; competition with immobilised ligand; 1 µM): 68%

Cc1cnn2ncc(-c3ccnc(N(C)C)n3)c2c1
remaining binding (binding; 1 µM): 100%

CCN1CCN(Cc2ccc(C(=O)Nc3ccc(C)c(Oc4ccc5c(c4)CC(=O)N5)c3)cc2C(F)(F)F)CC1
remaining binding (binding; competition with immobilised ligand; 1 µM): 92%

CN(C(=O)c1ccccc1)c1cc(N(C)c2ccc3c(c2)CCc2ccc(C(=O)NCCN4CCOCC4)cc2C3=O)ccc1F
remaining binding (cell-free assay; competition with immobilised ligand; 1 µM): 80%

O=C(c1ccc(Nc2nccc(-c3cc4ccccc4s3)n2)cc1)N1CCC(N2CCCC2)CC1
remaining binding (binding; competition with immobilised ligand; 1 µM): 13%

COc1cnc(Nc2cccc(S(N)(=O)=O)c2)nc1N1CCN(c2ccccc2)C(=O)C1
remaining binding (binding; competition with immobilised ligand; 1 µM): 95%

O=C(c1ccc(Nc2ncc(Cl)c(-c3ccc(Cl)s3)n2)cc1)N1CCC(N2CCCC2)CC1
remaining binding (binding; competition with immobilised ligand; 1 µM): 72%

CN(C)c1nccc(-c2cnc3ncccn23)n1
remaining binding (binding; 1 µM): 100%

C[C@@]1(Cc2ccc(C#N)cc2)C(=O)N(c2cc(Cl)cc(Cl)c2)c2ncc(C(=O)NC3(c4nc(C5CCC5)no4)CC3)n21
remaining binding (cell-free assay; competition with immobilised ligand; 1 µM): 100%

N[C@@H]1CCN(c2nccc(-c3cnn4ncccc34)n2)C1
remaining binding (binding; 1 µM): 81%

O=C(NCCCN1CCOCC1)c1ccc(Nc2nccc(-c3cc4ccccc4s3)n2)cc1
remaining binding (binding; competition with immobilised ligand; 1 µM): 2.3%

COc1cccc(CNC(=O)c2nc3scc(COCc4ccc(C(=O)O)cc4)c3c(=O)[nH]2)c1
remaining binding (cell-free assay; competition with immobilised ligand; 1 µM): 63.7%

CN(CCCC(F)(F)F)c1nccc(-c2cnn3ncccc23)n1
remaining binding (binding; 1 µM): 77%
